Measurements published in ChEMBL document CHEMBL1155205, “Structure-activity relationship of isoform selective inhibitors of Rac1/1b GTPase nucleotide binding” (Bioorg Med Chem Lett, 2009).
Where a name gives a salt, the structure may show the parent alone.

Key:
[1] = target: T1, Cell division control protein 42 homolog (Homo sapiens, UniProt P60953); test: Inhibition of Cdc42 GTPase activity assessed as incorporation of BODIPY-GTP at 50 uM after 40 mins by nucleotide binding competition assay
Method in brief: (§1)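 Bacterially expressed GST-Cdc42 preincubated 10 min at 20 °C in 20 mM Tris pH 8.6, 50 mM NaCl, 1 mM MgCl2. No GEF was added (intrinsic exchange). BODIPY-GTP was then added with or without compound. Fluorescence was read at ex 485/em 538 nm before and after addition. Maximal RFU at 40 min was compared with control. Means of at least three independent experiments, with SEM.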
Target sequence in this assay (P60953 whole entry, looked up): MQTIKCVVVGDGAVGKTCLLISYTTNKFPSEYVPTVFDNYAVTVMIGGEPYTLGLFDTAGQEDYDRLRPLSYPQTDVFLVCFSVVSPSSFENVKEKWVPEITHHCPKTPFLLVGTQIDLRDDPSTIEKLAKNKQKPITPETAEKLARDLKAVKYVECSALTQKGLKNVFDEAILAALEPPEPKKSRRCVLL

[2] = target: T2, Ras-related C3 botulinum toxin substrate 1 (Homo sapiens, UniProt P63000); test: Inhibition of Rac1 GTPase activity assessed as incorporation of BODIPY-GTP after 40 mins by nucleotide binding competition assay
[3] = target: T1, Cell division control protein 42 homolog; test: Inhibition of Cdc42 GTPase activity assessed as incorporation of BODIPY-GTP after 40 mins by nucleotide binding competition assay; method in brief: as §1
Target sequence in this assay (P60953 whole entry): as the sequence (P60953 whole entry, looked up) above

[4] = Selectivity of IC50 for Rac1 GTPase activity to IC50 for Rac1b GTPase activity
Method in brief: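 Ratio of IC50s for inhibiting BODIPY-GTP binding to bacterially expressed GST-Rac1 and GST-Rac1b. Rac1 binding was stimulated by His6-Tiam1 DH/PH, while Rac1b used intrinsic exchange. Protein was pre-incubated 10 min at 20 °C in 20 mM Tris pH 8.6, 50 mM NaCl, 1 mM MgCl2, then BODIPY-GTP ± compound was added. Fluorescence (ex 485/em 538 nm) was read as maximal RFU at 40 min; means of ≥3 independent experiments.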

[5] = target: T2, Ras-related C3 botulinum toxin substrate 1; test: Inhibition of Rac1b GTPase activity assessed as incorporation of BODIPY-GTP after 40 mins by nucleotide binding competition assay
[6] = test system: HEK293; test: Inhibition of Rac GTPase activation in Rac1b overexpressing human HEK293 cells at 50 uM after 5 mins by G-LISA assay; format: cell-based
Method in brief: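 HEK293 cells overexpressing human Rac1b were grown 5 days in MEM with 10% FBS, L-glutamine and antibiotics. Cells were then exposed to compound or solvent for 5 min. Rac1b GTP loading was measured with a Rac activation kit using a Rac-specific antibody (G-LISA).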

| SMILES | inhibition [1] [%] | IC50 [3] [µM] | inhibition [6] [%] | other results |
| --- | --- | --- | --- | --- |
| COc1ccc2c(c1OC)C(c1ccccc1)N1CCc3cc4c(cc3C1C2)OCO4 (centres undefined) | 9 | – | – | – |
| COc1cc2cc(-c3ccc4c(c3)OCO4)nc(C)c2cc1OC | 14 | – | – | – |
| COc1ccc2c(c[n+](C)c3c4cc5c(cc4ccc23)OCO5)c1OC [CHELERYTHRINE CHLORIDE] | 35 | > 100 | 40 | IC50 [2]: > 100 µM; Ratio IC50 [4]: > 14; IC50 [5]: 7 µM |
| C[n+]1cc2c(O)c(O)ccc2c2ccc3cc(O)c(O)cc3c21 | 73 | – | < 20 | – |
| COc1cc2c(cc1OC)-c1cc3ccc(OC)c(OC)c3c[n+]1CC2 | 8 | – | – | – |
| COc1cc2cc(-c3cccc(C(C)=O)c3)nc(C)c2cc1OC | 7 | – | – | – |
| Oc1cc2c(cc1O)-c1cc3ccc(O)c(O)c3c[n+]1CC2 | > 100 | 6 | < 20 | – |
| COc1cc2cc(-c3ccc(Cl)c(Cl)c3)nc(C)c2cc1OC | 5 | – | – | – |
| COc1cc2cc(-c3ccc4c(c3)OCO4)[n+](C)c(C)c2cc1OC | 0.3 | – | – | – |
| COc1ccc2c(c1OC)CN1CCc3cc4c(cc3C1C2)OCO4 (racemic) | 4 | – | – | – |
| Cc1nc(-c2ccc(O)c(O)c2)cc2cc(O)c(O)cc12 | 15 | – | – | – |
| Cc1c2cc(O)c(O)cc2cc2c3ccc(O)c(O)c3cc[n+]12 | 70 | 26 | < 20 | – |
| COc1cc2cc3c4ccc(OC)c(OC)c4cc[n+]3c(C)c2cc1OC | 23 | – | – | – |
| COc1cc2cc(-c3ccc(O)c(O)c3)[n+](C)c(C)c2cc1OC | 5 | – | – | – |
| COc1ccc2cc3[n+](cc2c1OC)CCc1cc(O)c(O)cc1-3 | 31 | > 100 | 35 | IC50 [2]: 63 µM; IC50 [5]: 31 µM |
| COc1cc2cc(-c3ccc(O)c(O)c3)nc(C)c2cc1OC | 15 | > 100 | 61 | – |
| Cc1c2cc(O)c(O)cc2cc(-c2ccc(O)c(O)c2)[n+]1C | 12 | – | – | – |
| COc1ccc2cc3[n+](cc2c1OC)CCc1cc2c(cc1-3)OCO2 | 8 | – | – | – |
| Oc1cc2c(cc1O)C1Cc3ccc(O)c(O)c3CN1CC2 (centres undefined) [TETRAHYDROXYCANADINE HYDROCHLORIDE] | – | > 100 | < 20 | – |
| C[n+]1cc2c3c(ccc2c2ccc4cc5c(cc4c21)OCO5)OCO3 | 63 | – | 50 | Ratio IC50 [4]: 13 |
| COc1cc2cc(-c3ccc4ccccc4c3)nc(C)c2cc1OC | 29 | > 100 | < 20 | – |
| COc1ccc2c(c[n+](C)c3c4cc(O)c(O)cc4ccc23)c1OC | 38 | 73 | 39 | – |
| Nc1nc2c(ncn2[C@H]2O[C@@H](COP(=O)(O)OP(=O)(O)O)[C@H](O)[C@@H]2O)c(=O)[nH]1 | – | 1.4 | – | IC50 [2]: 2.7 µM; IC50 [5]: 1.8 µM |
| COc1cc2cc(-c3cccc(C(C)=O)c3)[n+](C)c(C)c2cc1OC | 7 | – | – | – |
